Experimental data taken from ChEMBL document CHEMBL1125377, “Phenothiazines as lipid peroxidation inhibitors and cytoprotective agents” (1992).
Values after ≈ are worked out from the molar mass of the structure shown.

Species: Oryctolagus cuniculus
Experiment: In vitro inhibition of iron-dependent peroxidation of rabbit brain vesicular membrane lipids
Assay type: functional
Details: not given
In short: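 Rabbit brain homogenized 10% w/v in 25 mM Tris-HCl with 0.15 M KCl, pH 7.5, spun 10000g for 15 min. The supernatant was given the agent in DMSO and incubated with ADP (220 μM) and FeCl3 (2 μM) at 37 °C for 1 h; the control was not incubated. TBARS read at 532 nm as MDA against a standard curve. Reported as MIC, the minimum tested concentration giving ≥50% inhibition.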

Row | MIC [µM] | SMILES
1 | 0.26 | CN(C)CCOc1ccc2c(c1)Nc1ccccc1S2.CS(=O)(=O)O
2 | 0.093 | CN(C)CCOc1ccc2c(c1)Nc1ccccc1S2.Cl

Same assay, conditions: Oryctolagus cuniculus; read-out: MIC

Row | MIC [µM] | SMILES
3 | 0.056 (≈ 0.016 µg/mL) | CN(C)CCOc1ccc2c(c1)Sc1ccccc1N2
4 | 2.5 (≈ 0.894 µg/mL) | CN(C)CCOc1ccc2c(c1C(=O)N(C)C)Nc1ccccc1S2
5 | 0.17 (≈ 0.0628 µg/mL) | OCCN1CCN(CCCc2ccc3c(c2)Nc2ccccc2S3)CC1
6 | 21 (≈ 6.31 µg/mL) | CN(C)CCOc1ccc2c(c1)N(C)c1ccccc1S2
7 | 10 (≈ 3.19 µg/mL) | CN(C)CCCN1c2ccccc2Sc2ccc(Cl)cc21 [CHLORPROMAZINE]
8 | 2.6 (≈ 0.893 µg/mL) | COc1ccc2c(c1C(=O)NCCN(C)C)Nc1ccccc1S2
9 | 0.14 (≈ 0.0421 µg/mL) | CN(C)CCCOc1ccc2c(c1)Nc1ccccc1S2
10 | 0.18 (≈ 0.0465 µg/mL) | NCCOc1ccc2c(c1)Nc1ccccc1S2
11 | 0.089 (≈ 0.0267 µg/mL) | CN(C)CCCOc1ccc2c(c1)Sc1ccccc1N2
12 | 0.068 (≈ 0.0253 µg/mL) | OCCN1CCN(CCOc2ccc3c(c2)Nc2ccccc2S3)CC1

Row | SMILES | MIC [µM]
13 | c1ccc2c(c1)Nc1ccccc1S2 [PHENOTHIAZINE] | 0.15 (≈ 0.0299 µg/mL)
